{"source": "ChEMBL document CHEMBL4411270", "about": "“Discovery of Nonquinone Substrates for NAD(P)H: Quinone Oxidoreductase 1 (NQO1) as Effective Intracellular ROS Generators for the Treatment of Drug-Resistant Non-Small-Cell Lung Cancer” (J Med Chem, 2018)", "key": {"[1]": {"target": "NAD(P)H dehydrogenase [quinone] 1 (Homo sapiens) (UniProt P15559)", "sequence (P15559 whole entry)": "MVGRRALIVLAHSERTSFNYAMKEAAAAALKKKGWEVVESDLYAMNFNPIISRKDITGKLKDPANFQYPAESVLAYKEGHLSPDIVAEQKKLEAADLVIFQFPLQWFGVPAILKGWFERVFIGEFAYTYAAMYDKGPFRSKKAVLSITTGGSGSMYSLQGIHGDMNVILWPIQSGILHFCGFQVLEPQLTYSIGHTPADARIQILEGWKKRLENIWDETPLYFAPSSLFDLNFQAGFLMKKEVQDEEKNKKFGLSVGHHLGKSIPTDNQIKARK", "assay": "Substrate activity at recombinant human NQO1 assessed as induction of DNA damage at 10 uM treated post NAC addition and measured after 2 hrs by propidium iodide staining based laser scanning confocal microscopic analysis", "procedure,_shortened": "(§1)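 Comet assay in A549/Taxol cells exposed 2 h to compound (10 µM) or 2 mM H2O2, with or without DIC or NAC pretreatment; comet tail lengths measured in arbitrary units.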"}, "[2]": {"target": "NAD(P)H dehydrogenase [quinone] 1 (Homo sapiens) (UniProt P15559)", "assay": "Substrate activity at NAC pretreated recombinant human NQO1 assessed as reduction in PARP-1 hyperactivation by measuring PAR accumulation at 10 uM treated for 10 mins measured after 60 mins by western blot analysis", "procedure,_shortened": "(§2)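 A549/Taxol cells treated with compound at 10 µM, with or without 50 µM DIC or 10 mM NAC pretreatment, harvested at indicated times; PAR formation by Western blot, plus intracellular ATP and NAD+ levels.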"}, "A549/TR [3]": {"tested_on": "A549/TR", "assay": "Selectivity ratio of IC50 for test compound cytotoxicity against human A549/TR cells expressing NQO1 in presence of NAC to IC50 for test compound cytotoxicity against human A549/TR cells expressing NQO1 in absence of NAC", "assay_type": "functional", "procedure,_shortened": "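A549/Taxol cells pretreated with 50 µM DIC or 10 mM NAC before compound; MTT viability (4 h compound exposure, 72 h further culture, absorbance 560 nm) gives IC50, compared with IC50 without pretreatment.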"}, "A549/TR [4]": {"tested_on": "A549/TR", "assay": "Antitumor activity against human A549/TR cells expressing NQO1 xenografted in nude mouse assessed as increase in large areas of necrosis at 15 to 30 mg/kg, iv treated every other day for 3 weeks by hematoxylin and eosin staining based optical microscopic analysis", "assay_type": "functional, organism-based", "procedure,_shortened": "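A549/Taxol tumor-bearing nude mice dosed by tail-vein injection every other day for three weeks (15 or 30 mg/kg; Taxol reference 2 mg/kg; vehicle controls). Tumor volume followed over treatment, tumors weighed at end, body weight monitored. Tumor sections stained with H&E for necrosis and karyorrhexis.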"}, "[5]": {"assay": "Hepatotoxicity in nude mouse xenografted with human A549/TR cells expressing NQO1 assessed as total protein level at 15 to 30 mg/kg, iv treated every other day for 3 weeks by hematoxylin and eosin staining based optical microscopic analysis", "assay_type": "toxicity, organism-based", "details": "in vivo, 504 h", "procedure,_shortened": "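Nude mice bearing A549/Taxol xenografts given saline, 15 or 30 mg/kg by tail-vein injection every other day, or Taxol 2 mg/kg, for 3 weeks. Mice then euthanized. Major organs examined by H&E staining. Blood collected for biochemistry: TP, ALB, GLB, AST, BUN, LDH.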"}, "A549/TR [6]": {"tested_on": "A549/TR", "assay": "Induction of apoptosis in human A549/TR cells expressing NQO1 assessed as viable cells at 10 uM after 24 hrs by Annexin V-FITC/propidium iodide based flow cytometric analysis (reference value: 93.16%)", "assay_type": "functional", "details": "read-out: Activity", "procedure,_shortened": "(§3)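 A549/Taxol cells exposed 24 h to 1, 5 or 10 µM. The 10 µM arms included pretreatment with 50 µM dicoumarol or 10 mM N-acetylcysteine. Cells stained with Annexin V-FITC and propidium iodide, and populations quantified by flow cytometry.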"}, "A549/TR [7]": {"tested_on": "A549/TR", "assay": "Induction of apoptosis in human A549/TR cells expressing NQO1 at 10 uM treated post NAC addition and measured after 24 hrs by Annexin V-FITC/propidium iodide based flow cytometric analysis", "assay_type": "functional, cell-based"}, "A549/TR [8]": {"tested_on": "A549/TR", "assay": "Induction of apoptosis in human A549/TR cells expressing NQO1 assessed as early apoptotic cells at 10 uM treated post NAC addition and measured after 24 hrs by Annexin V-FITC/propidium iodide based flow cytometric analysis (reference value: 0.43%)", "assay_type": "functional", "procedure,_shortened": "as §3"}, "A549/TR [9]": {"tested_on": "A549/TR", "assay": "Induction of apoptosis in human A549/TR cells expressing NQO1 assessed as early apoptotic cells at 1 uM after 24 hrs by Annexin V-FITC/propidium iodide based flow cytometric analysis (reference value: 0.43%)", "assay_type": "functional", "procedure,_shortened": "as §3"}, "[10]": {"target": "NAD(P)H dehydrogenase [quinone] 1 (Homo sapiens) (UniProt P15559)", "assay": "Substrate activity at recombinant human NQO1 assessed as ROS generation by measuring umol of cytochrome c utilized per umol of enzyme at 10 uM measured at 2 secs interval for 5 mins in presence of NADPH"}, "A549/TR [11]": {"tested_on": "A549/TR", "assay": "Induction of apoptosis in human A549/TR cells expressing NQO1 assessed as viable cells at 10 uM treated post DIC addition and measured after 24 hrs by Annexin V-FITC/propidium iodide based flow cytometric analysis (reference value: 93.16%)", "assay_type": "functional", "details": "read-out: Activity", "procedure,_shortened": "as §3"}, "[12]": {"assay": "Toxicity in nude mouse xenografted with human A549/TR cells expressing NQO1 assessed as damage to spleen at 15 to 30 mg/kg, iv treated every other day for 3 weeks by hematoxylin and eosin staining based optical microscopic analysis", "assay_type": "organism-based", "details": "in vivo, 504 h", "procedure,_shortened": "(§4)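 A549/Taxol xenograft nude mice dosed by tail-vein injection at 15 or 30 mg/kg every other day for three weeks; saline vehicle group. Afterwards mice were euthanized, major organs H&E stained, and blood taken for biochemistry (TP, ALB, GLB, AST, BUN, LDH); tumor tissue assayed for ROS and GSH.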"}, "[13]": {"target": "NAD(P)H dehydrogenase [quinone] 1 (Homo sapiens) (UniProt P15559)", "assay": "Substrate activity at recombinant human NQO1 assessed as induction of DNA damage at 10 uM after 2 hrs by propidium iodide staining based laser scanning confocal microscopic analysis", "procedure,_shortened": "as §1"}, "[14]": {"assay": "Toxicity in nude mouse xenografted with human A549/TR cells expressing NQO1 assessed as damage to lung at 15 to 30 mg/kg, iv treated every other day for 3 weeks by hematoxylin and eosin staining based optical microscopic analysis", "assay_type": "organism-based", "details": "in vivo, 504 h", "procedure,_shortened": "as §4"}, "[15]": {"target": "NAD(P)H dehydrogenase [quinone] 1 (Homo sapiens) (UniProt P15559)", "assay": "Substrate activity at DIC pretreated recombinant human NQO1 assessed as reduction in PARP-1 hyperactivation by measuring depletion of NAD+ level at 10 uM measured up to 300 mins", "procedure,_shortened": "as §2"}, "[16]": {"target": "NAD(P)H dehydrogenase [quinone] 1 (Homo sapiens) (UniProt P15559)", "assay": "Substrate activity at recombinant human NQO1 assessed as reduction in PARP-1 hyperactivation by measuring depletion of NAD+ level at 10 uM measured up to 300 mins in presence of PARP-1 inhibitor 3-AB", "procedure,_shortened": "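A549/Taxol cells exposed to compound (10 µM) with or without 25 mM 3-aminobenzamide, harvested at indicated times; PAR by Western blot and intracellular ATP and NAD+ levels measured.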"}, "A549/TR [17]": {"tested_on": "A549/TR", "assay": "Induction of apoptosis in human A549/TR cells expressing NQO1 assessed as early apoptotic cells at 10 uM after 24 hrs by Annexin V-FITC/propidium iodide based flow cytometric analysis (reference value: 0.43%)", "assay_type": "functional", "procedure,_shortened": "as §3"}, "L02": {"tested_on": "L02", "assay": "Cytotoxicity against NQO1 deficient human L02 cells assessed as reduction in cell viability after 72 hrs by MTT assay", "assay_type": "cell-based", "details": "L02, 72 h"}, "A549/TR [18]": {"tested_on": "A549/TR", "assay": "Induction of apoptosis in human A549/TR cells expressing NQO1 assessed as increase in cleaved p53 level up to 10 uM treated post NAC addition by Western blot analysis", "assay_type": "functional, cell-based", "procedure,_shortened": "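A549/Taxol cells treated with graded concentrations up to 10 µM, with or without pretreatment with 50 µM dicoumarol or 10 mM N-acetylcysteine. Cells then harvested, washed in cold PBS and trypsinized. Lysates probed by Western blot for cleaved PARP and p53.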"}, "A549/TR [19]": {"tested_on": "A549/TR", "assay": "Induction of apoptosis in human A549/TR cells expressing NQO1 assessed as late apoptotic cells at 1 uM after 24 hrs by Annexin V-FITC/propidium iodide based flow cytometric analysis (reference value: 2.49%)", "assay_type": "functional", "procedure,_shortened": "as §3"}, "A549/TR [20]": {"tested_on": "A549/TR", "assay": "Induction of apoptosis in human A549/TR cells expressing NQO1 assessed as viable cells at 10 uM treated post NAC addition and measured after 24 hrs by Annexin V-FITC/propidium iodide based flow cytometric analysis (reference value: 93.16%)", "assay_type": "functional", "details": "read-out: Activity", "procedure,_shortened": "as §3"}}, "note": "pIC50: −log10 of the molar value. The source made the active and inactive calls. The rule behind the calls is not given here.", "data": [{"smiles": "N#Cc1nc2c(nc1C#N)-c1cc(F)c(F)cc1C2=O", "values": [{"measurement": "Activity", "setting": "[1]", "value": "inactive"}, {"measurement": "Activity", "setting": "[2]", "value": "inactive"}, {"measurement": "Ratio IC50", "setting": "A549/TR [3]", "value": "42 - 55"}, {"measurement": "Activity", "setting": "A549/TR [4]", "value": "Active"}, {"measurement": "Activity", "setting": "[5]", "value": "Non-Toxic"}, {"measurement": "viability at 10 µM", "setting": "A549/TR [6]", "value": 26.6, "unit": "%"}, {"measurement": "Activity", "setting": "A549/TR [7]", "value": "inactive"}, {"measurement": "Activity", "setting": "A549/TR [8]", "value": 4.51, "unit": "%"}, {"measurement": "Activity", "setting": "A549/TR [9]", "value": 15.91, "unit": "%"}, {"measurement": "Activity", "setting": "[10]", "value": 1210, "unit": "µmol/min"}, {"measurement": "viability at 10 µM", "setting": "A549/TR [11]", "value": 73.7, "unit": "%"}, {"measurement": "Activity", "setting": "[12]", "value": "Non-Toxic"}, {"measurement": "Activity", "setting": "[13]", "value": "Active"}, {"measurement": "Activity", "setting": "[14]", "value": "Non-Toxic"}, {"measurement": "Activity", "setting": "[15]", "value": "inactive"}, {"measurement": "Activity", "setting": "[16]", "value": "inactive"}, {"measurement": "Activity", "setting": "A549/TR [17]", "value": 60.65, "unit": "%"}, {"measurement": "pIC50", "setting": "L02", "value": 4.52}, {"measurement": "Activity", "setting": "A549/TR [18]", "value": "Active"}, {"measurement": "Activity", "setting": "A549/TR [19]", "value": 12.92, "unit": "%"}, {"measurement": "viability at 10 µM", "setting": "A549/TR [20]", "value": 86.8, "unit": "%"}]}]}
